According to ChEMBL document CHEMBL4364306, “Structure-activity relationships of thiazole and benzothiazole derivatives as selective cannabinoid CB2 agonists with in vivo anti-inflammatory properties” (Eur J Med Chem, 2019):
Calls of active or inactive are those of the source. No cut-off for these calls is given here.

How the values were obtained:
Mus musculus [1] = assay: Anti-colitis activity in Swiss albino mouse model of DSS-induced acute colitis assessed as reduction in DSS-induced inflammatory cells infiltration in the submucosa in colon at 10 mg/kg, ip administrated for 7 days by H and E staining based light microscopic method; assay type: functional, organism-based
Outline: (§1)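 DSS colitis (3% DSS, 7 days) in male Swiss albino mice with daily ip 10 mg/kg in 4% DMSO/2% tween/saline. Distal colon fixed in 10% formol saline 24 h, paraffin-embedded, 4 µm sections, H&E, light microscopy scored for epithelial ulceration/desquamation, mucosal and submucosal infiltration, submucosal oedema, haemorrhage, lymphoid hyperplasia.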

Cannabinoid receptor 2 [2] = target: T1, Cannabinoid receptor 2 (Homo sapiens, UniProt P34972); assay: Displacement of [3H]CP55940 from recombinant human CB2R expressed in HEK293 cell membranes at 10 uM incubated for 90 mins relative to control
Mus musculus [3] = assay: Anti-colitis activity in Swiss albino mouse model of DSS-induced acute colitis assessed as colon length at 10 mg/kg, ip administrated for 7 days (reference value: 7.314 +/- 0.1143 cm); assay type: functional
Mus musculus [4] = assay: Anti-colitis activity in Swiss albino mouse model of DSS-induced acute colitis assessed as reduction in DSS-induced ulceration in distal part of colon at 10 mg/kg, ip administrated for 7 days by H and E staining based light microscopic method; assay type: functional, organism-based; outline: as §1
Mus musculus [5] = assay: Anti-colitis activity in Swiss albino mouse model of DSS-induced acute colitis assessed as reduction in DSS-induced haemorrhage in colon at 10 mg/kg, ip administrated for 7 days by H and E staining based light microscopic method; assay type: functional, organism-based; outline: as §1
Cannabinoid receptor 2 [6] = target: T1, Cannabinoid receptor 2; assay: Agonist activity at recombinant human CB2R expressed in CHOK1 cells assessed as inhibition of NKH477-stimulated intracellular cAMP levels after 30 mins by chemiluminescent detection based cAMP Hunter assay; assay type: functional, cell-based
Outline: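 CHO-K1 cells overexpressing human CB2R, plated 30,000 cells/well, overnight 37 °C, 5% CO2. Compound dose-responses incubated 30 min at 37 °C with NKH-477 (25 µM) to stimulate adenylate cyclase. Enzyme fragment complementation chemiluminescence read. Normalised to NKH-477 alone as 100%; mean ± SEM of three independent experiments in triplicate.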

Mus musculus [7] = assay: Anti-colitis activity in Swiss albino mouse model of DSS-induced acute colitis assessed as reduction in DSS-induced desquamation in lining of mucosal epithelium in colon tissue at 10 mg/kg, ip administrated for 7 days by H and E staining based light microscopic method; assay type: functional, organism-based; outline: as §1
Cannabinoid receptor 1 [8] = target: T2, Cannabinoid receptor 1 (Homo sapiens, UniProt P21554); assay: Displacement of [3H]CP55940 from recombinant human CB1R expressed in HEK293 cell membranes at 10 uM incubated for 90 mins relative to control
Mus musculus [9] = assay: Anti-inflammatory activity in Swiss albino mouse model of DSS-induced acute colitis as IL1beta level in colon tissue at 10 mg/kg, ip administrated for 7 days by ELISA (reference value: 140.9 +/- 8.551 pg/mg); assay type: functional
Mus musculus [10] = assay: Anti-colitis activity in Swiss albino mouse model of DSS-induced acute colitis assessed as disease activity index at 10 mg/kg, ip administrated for 7 days (reference value: 7.143 +/- 1.29); assay type: functional
Mus musculus [11] = assay: Anti-inflammatory activity in Swiss albino mouse model of DSS-induced acute colitis as TNFalpha level in colon tissue at 10 mg/kg, ip administrated for 7 days by ELISA (reference value: 102.4 +/- 5.043 pg/mg); assay type: functional
Mus musculus [12] = assay: Anti-colitis activity in Swiss albino mouse model of DSS-induced acute colitis assessed as reduction in DSS-induced oedema in colon at 10 mg/kg, ip administrated for 7 days by H and E staining based light microscopic method; assay type: functional, organism-based; outline: as §1
Cannabinoid receptor 2 [13] = target: T1, Cannabinoid receptor 2; assay: Antagonist activity at N-terminal Flag epitope tagged CB2 (unknown origin) expressed in HTLA cells assessed as decrease in CP55940-induced beta-arrestin recruitment pretreated with non-selective cannabinoid receptor agonist CP55940 for 30 mins and measured after 20 mins by Tango assay; assay type: cell-based
Homo sapiens = organism: Homo sapiens; assay: Selectivity index, ratio of Ki for recombinant human CB1R expressed in HEK293 cell membranes to Ki for recombinant human CB2R expressed in HEK293 cell membranes; assay type: cell-based
Cannabinoid receptor 1 [14] = target: T2, Cannabinoid receptor 1; assay: Antagonist activity at N-terminal Flag epitope tagged CB1 (unknown origin) expressed in HTLA cells assessed as decrease in CP55940-induced beta-arrestin recruitment pretreated with non-selective cannabinoid receptor agonist CP55940 for 30 mins and measured after 20 mins by Tango assay; assay type: cell-based
Mus musculus [15] = assay: Anti-colitis activity in Swiss albino mouse model of DSS-induced acute colitis assessed as reduction in DSS-induced lymphoid hyperplasia in the sub-musoca in colon at 10 mg/kg, ip administrated for 7 days by H and E staining based light microscopic method; assay type: functional, organism-based; outline: as §1
Cannabinoid receptor 2 [16] = target: T1, Cannabinoid receptor 2; assay: Agonist activity at N-terminal Flag epitope tagged CB2 (unknown origin) expressed in HTLA cells assessed as increase of beta-arrestin recruitment by Tango assay; assay type: cell-based
Outline: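 β-arrestin Tango assay: HTLA cells transfected overnight with GPCR tango constructs, plated at 15,000 cells/well in DMEM with 1% dFBS, recovered ≥6 h. Drugs in Tango buffer (20 mM HEPES, 1x HBSS, pH 7.40) added overnight, full concentration-response (maximum 30 µM). BrightGlo reagent, 20 min room temperature in dark, luminescence read.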

Cannabinoid receptor 1 [17] = target: T2, Cannabinoid receptor 1; assay: Agonist activity at N-terminal Flag epitope tagged CB1 (unknown origin) expressed in HTLA cells assessed as increase of beta-arrestin recruitment by Tango assay; assay type: cell-based
Outline: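 HTLA cells transfected overnight with GPCR Tango constructs, plated at 15,000 cells/well in DMEM with 1% dFBS and allowed to recover at least 6 h. Compounds in Tango buffer (20 mM HEPES, 1x HBSS, pH 7.40) added overnight, full concentration-response up to 30 µM against CP-55,940 as reference agonist. BrightGlo reagent added for 20 min at room temperature in the dark, then luminescence read.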

T2 sequence (P21554 whole entry): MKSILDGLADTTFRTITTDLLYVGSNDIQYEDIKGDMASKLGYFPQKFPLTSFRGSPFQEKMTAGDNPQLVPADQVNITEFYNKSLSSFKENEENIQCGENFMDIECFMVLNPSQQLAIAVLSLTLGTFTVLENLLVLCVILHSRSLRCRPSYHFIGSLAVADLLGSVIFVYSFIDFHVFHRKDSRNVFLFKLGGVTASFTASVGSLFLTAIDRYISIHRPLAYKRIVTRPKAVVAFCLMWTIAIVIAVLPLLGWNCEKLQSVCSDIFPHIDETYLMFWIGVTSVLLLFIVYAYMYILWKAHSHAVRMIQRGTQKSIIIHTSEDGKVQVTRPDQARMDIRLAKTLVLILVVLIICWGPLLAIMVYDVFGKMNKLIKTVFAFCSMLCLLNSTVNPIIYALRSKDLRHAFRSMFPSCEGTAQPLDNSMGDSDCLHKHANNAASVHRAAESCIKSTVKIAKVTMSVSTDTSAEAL
T1 sequence (P34972 whole entry): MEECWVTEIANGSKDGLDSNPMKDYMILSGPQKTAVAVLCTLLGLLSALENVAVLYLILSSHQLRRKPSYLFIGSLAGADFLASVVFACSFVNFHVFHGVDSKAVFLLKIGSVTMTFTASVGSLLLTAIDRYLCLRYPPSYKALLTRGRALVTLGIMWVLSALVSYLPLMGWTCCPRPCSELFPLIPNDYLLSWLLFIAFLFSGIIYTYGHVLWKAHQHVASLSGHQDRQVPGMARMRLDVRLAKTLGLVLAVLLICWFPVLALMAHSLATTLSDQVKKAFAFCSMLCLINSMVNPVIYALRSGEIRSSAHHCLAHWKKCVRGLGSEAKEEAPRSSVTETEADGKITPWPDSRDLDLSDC

## CCCCCn1/c(=N/C(=O)c2cccc(C(F)(F)F)c2)sc2ccccc21
Mus musculus [1]
  Activity: inactive
Cannabinoid receptor 2 [2]
  Activity: Active
Mus musculus [3]
  Activity: 6.729 cm
Mus musculus [4]
  Activity: Active
Mus musculus [5]
  Activity: Active
Cannabinoid receptor 2 [6]
  EC50: 306 nM
Mus musculus [7]
  Activity: Active
Cannabinoid receptor 1 [8]
  Activity: Active
Mus musculus [9]
  Activity: 102.4 pg/mg
Mus musculus [10]
  Activity_index: 3.286
Mus musculus [11]
  Activity: 58.71 pg/mg
Mus musculus [12]
  Activity: Active
Cannabinoid receptor 2 [13]
  EC50: > 30000 nM
Homo sapiens
  Ratio Ki: 429
Cannabinoid receptor 1 [14]
  EC50: > 30000 nM
Mus musculus [15]
  Activity: Active
Cannabinoid receptor 2 [16]
  EC50: 129 nM
Cannabinoid receptor 1 [17]
  EC50: > 30000 nM
